Data set [1] can be described thus: AFM / amyloid fibril formation of an IAPP peptide by itself. Format: physicochemical. The following applies: 37 μM hIAPP alone, 20 mM tris pH 7.40, 37°C, 40 min shaking, deposited onto mica. In a few lines: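 HFIP stocks of peptide (0.125 mg/mL) were sonicated 10 min and held at −80°C. HFIP was removed under vacuum and peptide dissolved in 20 mM Tris pH 7.40. hIAPP was held at 37 μM, alone or with animal IAPP at 37 μM (1:1). Incubation: 37°C, 200 rpm, 40 min. Samples were spotted on fresh mica for 5 min, water-washed, dried, and imaged by AC-mode AFM without flattening.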

The subject of data set [2] is RIN-m cells. Description: LDH cytotoxicity assay. It counts as cell-based. To be noted: 48 h at 37°C; for LDH release / plasma membrane damage, peptide alone: 12.8 μM IAPP alone; for LDH cytotoxicity of hIAPP mixed with animal IAPP: 12.8 μM hIAPP + 12.8 μM animal IAPP (1:1). In a few lines: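 RIN-m cells were plated overnight and refed with RPMI-1640 + 10% FBS. HFIP-dried IAPPs were resuspended in the same medium by scraping and 30 s vortexing. Each IAPP was added at 12.8 μM, or hIAPP + animal IAPP 1:1, for 48 h at 37°C, 5% CO2. Spontaneous (water) and maximum (lysis buffer) release wells ran 45 min. Supernatant reaction: 30 min RT dark, then stop. A450/A620; % cytotoxicity by kit equation.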

For data set [3], the system named is RIN-m cells. In words: Cell morphology imaging. Format: cell-based. The following applies: for RIN-m cell morphology, peptide alone: 12.8 μM IAPP alone (absence of hIAPP for animal variants); for RIN-m cell morphology, hIAPP mixed with animal IAPP: 12.8 μM hIAPP + animal IAPP, 1:1 ratio.
For data set [4] the following is noted: patients with type 1 diabetes taking hIAPP mimetic supplements; cited from earlier work.
The subject of data set [5] is hIAPP aggregation / fibril formation. To be noted: cited from earlier work.
The conditions of data set [6]: cited from earlier work.

Ends that are not written are not given here.

As to “Human Islet Amyloid Polypeptide (KCNTATCATQRLANFLVHSSNNFGAILSSTNVGSNTY; Islet amyloid polypeptide; UniProt P10997 34-70, looked up) [hIAPP, reference compound]”, the “fibril formation of the peptide alone (AFM)” value in data set [1] was “forms high-density plaques of fibrils”. In addition, the “LDH release / plasma membrane damage, peptide alone” value with RIN-m cells [2] is given as “increased the release of LDH into the media”. The “RIN-m cell morphology, peptide alone” value with RIN-m cells [3] is “changes in cellular shape, formation of granular nuclear structures, and detachment of numerous cells from the plate surface”.
Take “cat IAPP: synthetic naturally occurring cat variant of IAPP (KCNTATCATQRLANFLIRSSNNLGAILSPTNVGSNTY; ends and bridges not checked; cysteine pairing not given here; UniProt P12967 34-70, looked up)”: in the data set on RIN-m cells [2], the “LDH release / plasma membrane damage, peptide alone” value was “some damage to the plasma membrane of the cells, but much less compared to hIAPP”; the “LDH cytotoxicity of hIAPP mixed with animal IAPP” value was “decreased the toxicity of hIAPP and reduced the amount of damage to the plasma membrane”. In the data set on RIN-m cells [3], the “RIN-m cell morphology, peptide alone” value is “some rounding of cells and detaching from the plate”; the “RIN-m cell morphology, hIAPP mixed with animal IAPP” value is on record as “cells looking better than cells incubated with hIAPP alone”.
For the substance pramlintide, the average weight loss result in data set [4] was “about 2 kg”.
For “rat IAPP: synthetic naturally occurring rat variant of IAPP, non-amyloidogenic”, in the data set on RIN-m cells [2], the “LDH release / plasma membrane damage, peptide alone” value is reported as “very little effect on the cellular plasma membrane” and the “LDH cytotoxicity of hIAPP mixed with animal IAPP” value is listed as “increased the amount of cytotoxicity in the cell”. In the data set on RIN-m cells [3], the “RIN-m cell morphology, peptide alone” value is “did not cause significant changes to RIN-m morphology”; the “RIN-m cell morphology, hIAPP mixed with animal IAPP” value is “many cells with a round shape and detached from the plate”. Also, the “inhibition of hIAPP aggregation (literature)” value in data set [5] is given as “modest inhibitors of hIAPP aggregation”. Besides, in data set [6], the “independent aggregation, fibril formation and toxicity to living cells” value was “does not independently aggregate, form fibrils, or show toxicity to living cells”.

The record behind these values is article PMC10712300 (Protein and peptide letters, 2021).
